TAAR1 antagonist: antagonists of human TAAR1. CHO RD-HGA16 TAAR1, Fluo-8 calcium fluorescence, antagonist. inhibition, % at 3 µM. 1.5% of 360,000 active. AID 624466;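 active = inhibition above a per-plate cutoff, the mean inhibition of test compounds on that plate plus 3 SD, cut at about 49% in these data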;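 note: 0% = DMSO plus EC80 beta-PEA response and 100% = DMSO alone without agonist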
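System: RD-HGA16 CHO cells with stable hTAAR1 and Gα16 | Probe or stimulus: EC80 β-phenethylamine stimulus | Dosing: 3 µM, single point | Times: Dye loading 75 min at 37 °C, then 30 min room temperature | Measured by: Fluo-8 calcium-sensitive fluorescence | Read-out basis: % inhibition of agonist calcium response | Replicates: n of 1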
TAAR1 ag: human TAAR1 agonism. Q96RJ0. CHO RD-HGA16 TAAR1, Fluo-8 calcium fluorescence; vehicle wells 0%, saturating PEA agonist 100%. activation, % at 3 µM. 0.99% of 360,000 active;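 active = activation above the mean activation of all test compounds in the run plus 3 SD, cut at about 38% in these data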
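Test system: RD-HGA16 (CHO) cells co-expressing Gα16 and hTAAR1 | Doses: Single dose, 3 µM | Schedule: 17-24 h seeding, 75 min 37 °C dye, 30 min RT | Evaluation: % activation from peak over basal fluorescence ratio, DMSO-to-PEA scaled | Technique: Kinetic Fluo-8 calcium fluorescence | Benchmarks: Low control DMSO, high control PEA (EC100)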
V1R ag counter: activates human V1a receptor in oxytocin agonist counter-screen; CHO-V1R cells, Fluo-8 calcium fluorescence, agonist mode; 0% DMSO, 100% 3 nM vasopressin; P37288; activation, % at 3 µM; 0.25% of 320,000 active;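 active = activation above the mean activation of all tested compounds plus 3 SD, per screening run, cut at about 20% in these data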;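 note: signal is peak over basal fluorescence ratio across a 100 second FLIPR read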
Target sequence (P37288 whole entry, looked up): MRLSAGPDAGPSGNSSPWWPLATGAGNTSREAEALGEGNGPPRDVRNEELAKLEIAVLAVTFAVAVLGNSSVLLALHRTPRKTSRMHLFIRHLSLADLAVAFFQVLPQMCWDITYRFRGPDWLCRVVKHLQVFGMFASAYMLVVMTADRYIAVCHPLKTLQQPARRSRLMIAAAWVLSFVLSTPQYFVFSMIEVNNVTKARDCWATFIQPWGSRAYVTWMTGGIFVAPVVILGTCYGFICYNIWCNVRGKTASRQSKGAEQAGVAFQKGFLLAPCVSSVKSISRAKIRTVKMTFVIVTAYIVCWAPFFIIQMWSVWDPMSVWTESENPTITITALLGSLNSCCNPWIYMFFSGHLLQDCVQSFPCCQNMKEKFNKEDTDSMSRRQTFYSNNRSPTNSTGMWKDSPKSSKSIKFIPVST
OXTR potentiator: human OXTR potentiation | P30559 | CHO-OTR cells, Fluo-8 calcium fluorescence, potentiator mode; 0% = oxytocin EC15, 100% = EC100 | activation, % at 3 µM | 0.061% of 320,000 active;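 active = activation above that plate's cutoff, the mean activation of tested compounds plus 3 SD, cut at about 6.6% in these data, passing the limit was not always enough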;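 note: 100% uses oxytocin at 75 nM as the full agonist control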
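Dosing: Single dose, 3.0 µM nominal final compound concentration | Material: Human OTR in CHO cells | Technique: Kinetic Fluo-8 calcium fluorescence | Benchmarks: EC15 oxytocin alone as 0%, 75 nM oxytocin as 100% | Probe or stimulus: Oxytocin at about EC15, sub-maximal agonist stimulus | Incubation: Compound 6 min at room temperature before oxytocin, 100 s read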
OXTR agonist: activates the human oxytocin receptor; AID 2435; activation, % at 3 µM; P30559; CHO-OTR cells, Fluo-8 calcium fluorescence; normalized: DMSO 0%, oxytocin 100%; 0.32% of 320,000 active;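 active = activation above the mean of all tested compounds plus 3 SD, cutoff set per screening run, cut at about 20% in these data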;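 note: peak over basal fluorescence ratio from a 100 s FLIPR kinetic read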
The depositor's hits bear a star; . = not tested or not shown. This is a sample that favours compounds with a hit; in the whole collection about 2.3% have one here.

SMILES | TAAR1 antagonist | TAAR1 ag | V1R ag counter | OXTR potentiator | OXTR agonist
C#C[C@]1(O)CCC2C3C(CC[C@@]21C)[C@@]1(C)CC[C@@H](O)CC1=C[C@H]3O (some centres undefined) | 4 | 0 | 0 | -1 | 1
N#CC(C#N)=NNc1ccc(-n2ccc(C(F)(F)F)n2)cc1 | 9 | 6 | 14 | -21 | 24*
c1ccc2c(c1)CNCc1cnnn1-2 | -4 | 2 | . | . | .
C[C@]12CC[C@H](O)CC1=CCC1C2CC[C@]2(C)C(=O)[C@H](Br)CC12 (some centres undefined) | 59* | 12 | 7 | -9 | 6
CC1(CCO)C(=O)NC(=S)NC1=O | -21 | 4 | . | . | .
COC(=O)C1=C(c2ccc(OC(F)(F)F)cc2)C[C@@H]2CC[C@H]1N2C(=O)NCc1cc(C)oc1C(F)(F)F | 10 | 2 | 0 | -9 | -2
O=C(O)COc1ccc(Cl)cc1Cl | -8 | 1 | 0 | -4 | 0
COc1ccc(C(c2nnnn2-c2ccc3c(c2)OCCO3)N2CCC(n3c(=O)[nH]c4ccccc43)CC2)cc1 (centres undefined) | 59* | 20 | . | . | .
CCCc1cc(=O)oc2cc(OCC(=O)N3C[C@H]4C[C@@H](C3)c3cccc(=O)n3C4)ccc12 | 2 | 2 | 0 | 5 | 0
O=C1NC(=O)N(CCc2ccc(F)cc2)C(=O)/C1=C/c1ccco1 | -30 | 12 | 2 | -26 | 3
COc1ccc(C(c2nnnn2Cc2ccccc2)N2CCC3(CC2)C(=O)NCN3c2ccccc2)cc1 (centres undefined) | 4 | 3 | . | . | .
CN[C@@H]1C[C@@H](c2ccc(Cl)c(Cl)c2)c2ccccc21 | . | . | 16 | -4 | 28*
CCC(=NCCc1c[nH]c2ccccc12)c1c(O)n(C)c(=O)n(C)c1=O | 50* | 13 | 10 | -6 | 19
COc1cccc(C(c2nnnn2Cc2ccccc2)N2CCC3(CC2)C(=O)NCN3c2ccccc2)c1OC (centres undefined) | 54* | 8 | . | . | .
Cc1cc(C)c2c(ccc3cccc[n+]32)c1 | -31 | 0 | 1 | 1 | 0
CSCCC(c1nnnn1-c1ccc2c(c1)OCCO2)N1CCC2(CC1)C(=O)NCN2c1ccccc1 (centres undefined) | 54* | 17 | . | . | .
C[C@]12CCC3C(C(=O)C[C@H]4C[C@@H](O)CC[C@]34C)C1CCC2=O (some centres undefined) | -19 | 8 | 0 | 1 | 0
COC(=O)C1=C(c2ccc(Cl)c(C(F)(F)F)c2)C[C@@H]2CC[C@H]1N2C(=O)NCCOc1ccccc1Cl | . | . | 2 | -7 | 1
Cc1cccc(OP(=O)(Oc2ccccc2)OC(c2ccccc2)C(F)(F)F)c1 (centres undefined) | 51* | 1 | 1 | -8 | -1
COC1C(C)OC(OC2CC(C)(O)Cc3cc4c(c(O)c32)C(=O)c2c(O)cc3c(c2C4=O)OC2OC3(C)C(O)C(N(C)C)C2O)C(OC)C1(C)OC (centres undefined) | 39 | 47* | . | . | .
CN1CCCC1c1ccc(=O)[nH]c1 (centres undefined) | -9 | 0 | . | . | .
O=c1[nH]c2ccccc2n1C1CCN(C(CCc2ccccc2)c2nnnn2-c2ccc3c(c2)OCCO3)CC1 (centres undefined) | 55* | 7 | . | . | .
C[C@]12CC[C@H](O)CC1=CC[C@@H]1[C@@H]2CC[C@]2(C)C(=O)CC[C@@H]12 | -21 | 7 | 1 | -9 | -1
NCCc1ccccc1 | 81* | 92* | 0 | -1 | 1
NCCc1ccc(S(N)(=O)=O)cc1 | -10 | 8 | -1 | -16 | -1
SMILES | TAAR1 antagonist | TAAR1 ag | V1R ag counter | OXTR potentiator | OXTR agonist
Oc1cc(Cl)ccc1Oc1ccc(Cl)cc1Cl | 50* | -2 | 0 | -9 | -3
CC1=NNC(=O)C1Br (centres undefined) | 4 | 2 | . | . | .
O=c1[nH]c(=O)n(C2CCCCC2)c(O)c1/C=C/C=Nc1ccccc1 | 43 | 39* | 17 | -3 | 11
Cc1ccc(/C=C2/C(=O)NC(=O)N(CCc3ccc(F)cc3)C2=O)o1 | 28 | 39* | 3 | -8 | 1
COC(=O)C1=C(c2ccc(F)cc2OCc2ccccc2)C[C@@H]2CC[C@H]1N2C(=O)NCc1ccc(Br)cc1 | 51* | 12 | 3 | -4 | 2
CC(=NCCc1ccccc1)c1c(O)n(C)c(=O)n(C)c1=O | -26 | 43* | 3 | -5 | -1
O=[N+]([O-])c1cccc(NP(=O)(Oc2ccccc2)Oc2ccccc2)c1 | 58* | 3 | 1 | -11 | 2
COC(=O)C1=C(c2ccc(C(C)=O)cc2)C[C@@H]2CC[C@H]1N2C(=O)NCc1ccc(C(F)(F)F)cc1 | . | . | 33* | -10 | 45*
Cc1cc(C)n(-c2ccc(NN=C(C#N)C#N)cc2)n1 | 24 | 15 | 18 | -19 | 19
CCC(c1ccc(C)cc1)N1C(=O)C2C3CCC(O3)C2C1=O (centres undefined) | -10 | -2 | -1 | 3 | -2
O=C1NC(=O)N(c2ccccc2F)C(=O)/C1=C/c1ccc(Sc2nc3ccccc3[nH]2)o1 | 57* | 74* | 28* | -12 | 39*
O=C(Cc1ccccc1F)N1CCN(CC(=O)N2CCCC2)CC1 | -12 | 1 | 1 | 0 | 1
COc1ccc(-n2nnnc2C(CCSC)N2CCC(n3c(=O)[nH]c4ccccc43)CC2)cc1 (centres undefined) | 55* | 14 | . | . | .
COC1=C(OC)[C@]23CCc4ccc(OC)c(OC)c4[C@]2(CCN3C)CC1=O | 2 | -1 | -1 | -7 | 0
O=c1[nH]c(=O)n(-c2ccccc2)c(O)c1/C=C/C=Nc1ccccc1 | 6 | 13 | 13 | -8 | 16
CCOP(=O)(OCC)c1ccc(OP(=O)(c2cccc([N+](=O)[O-])c2)c2cccc([N+](=O)[O-])c2)cc1 | -17 | 5 | 1 | -2 | -1
C#C[C@]1(O)CCC2C3C(=O)C=C4C=CCC[C@]4(C)C3CC[C@@]21C (some centres undefined) | 49* | 14 | . | . | .
CCCCCn1c(N)c(C(=O)NCc2cccs2)c2nc3ccccc3nc21 | -22 | 20 | 0 | -6 | 1
Cc1cccc(C)c1-n1nnnc1C(CCc1ccccc1)N1CCC(n2c(=O)[nH]c3ccccc32)CC1 (centres undefined) | 16 | 4 | . | . | .
COP(=O)(NC(C)=O)SC (centres undefined) | -11 | 1 | . | . | .
COc1ccc(-n2c(O)c(/C=C/C=Nc3ccccc3)c(=O)[nH]c2=O)cc1 | 33 | 63* | 43* | -15 | 80*
Nc1c(C(=O)NCCCc2ccccc2)c2nc3ccccc3nc2n1Cc1cccs1 | -10 | 37* | 0 | -7 | 0

Screens: PubChem BioAssay, The Scripps Research Institute Molecular Screening Center
